According to ChEMBL document CHEMBL5247578, “Effective synthesis of benzimidazoles-imidazo[1,2-a]pyrazine conjugates: A comparative study of mono-and bis-benzimidazoles for antitumor activity” (Eur J Med Chem, 2019):

Legend:
Format in all cases: functional
[1] = test system: MDA-MB-468; assay: Antiproliferative activity against human MDA-MB-468 cells assessed as cell growth inhibition at 10 uM incubated for 48 hrs by sulforhodamine B assay relative to control
In short: (§1)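 NCI-60 single-dose screen at 10^-5 M. Cells grown in RPMI 1640 with 5% FBS and 2 mM L-glutamine, plated at 5,000–40,000 cells/well, and preincubated 24 h. Drug (DMSO stock) added and incubated 48 h at 37 °C, 5% CO2. Adherent cells fixed with cold TCA, stained with 0.4% SRB in 1% acetic acid, dye solubilized in 10 mM trizma base, A515 read. Percent growth taken against time-zero and untreated control.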

[2] = test system: T47D; assay: Antiproliferative activity against human T47D cells assessed as cell growth inhibition at 10 uM incubated for 48 hrs by sulforhodamine B assay relative to control; in short: as §1
[3] = test system: BT-549; assay: Antiproliferative activity against human BT-549 cells assessed as cell growth inhibition at 10 uM incubated for 48 hrs by sulforhodamine B assay relative to control
In short: (§2)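 Single-dose NCI-60 prescreen at 10^-5 M. Cells in RPMI 1640 with 5% FBS and 2 mM L-glutamine, seeded 5,000–40,000 cells/well with 24 h preincubation, then drug exposure for 48 h at 37 °C under 5% CO2. Growth read by SRB staining of TCA-fixed cells at 515 nm against time-zero and untreated controls. Negative growth values denote cell kill.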

[4] = test system: Hs-578T; assay: Antiproliferative activity against human Hs-578T cells assessed as cell growth inhibition at 10 uM incubated for 48 hrs by sulforhodamine B assay relative to control; in short: as §1
[5] = test system: MDA-MB-231; assay: Antiproliferative activity against human MDA-MB-231 cells assessed as cell growth inhibition at 10 uM incubated for 48 hrs by sulforhodamine B assay relative to control; in short: as §1
[6] = test system: DU-145; assay: Antiproliferative activity against human DU-145 cells assessed as cell growth inhibition at 10 uM incubated for 48 hrs by sulforhodamine B assay relative to control
In short: (§3)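 NCI-60 one-dose prescreen at 10^-5 M. Cells grown in RPMI 1640 with 5% FBS and 2 mM glutamine, preincubated 24 h, then exposed 48 h at 37 °C. Adherent lines TCA-fixed, SRB-stained, A515 read. Growth percent relative to time-zero and control; negative values mean cell kill.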

[7] = test system: TK-10; assay: Antiproliferative activity against human TK-10 cells assessed as cell growth inhibition at 10 uM incubated for 48 hrs by sulforhodamine B assay relative to control; in short: as §1
[8] = test system: ACHN; assay: Antiproliferative activity against human ACHN cells assessed as cell growth inhibition at 10 uM incubated for 48 hrs by sulforhodamine B assay relative to control; in short: as §2
[9] = test system: SK-OV-3; assay: Antiproliferative activity against human SK-OV-3 cells assessed as cell growth inhibition at 10 uM incubated for 48 hrs by sulforhodamine B assay relative to control; in short: as §1
[10] = test system: OVCAR-4; assay: Antiproliferative activity against human OVCAR-4 cells assessed as cell growth inhibition at 10 uM incubated for 48 hrs by sulforhodamine B assay relative to control; in short: as §1
[11] = test system: OVCAR-3; assay: Antiproliferative activity against human OVCAR-3 cells assessed as cell growth inhibition at 10 uM incubated for 48 hrs by sulforhodamine B assay relative to control; in short: as §1
[12] = test system: IGROV-1; assay: Antiproliferative activity against human IGROV-1 cells assessed as cell growth inhibition at 10 uM incubated for 48 hrs by sulforhodamine B assay relative to control; in short: as §1
[13] = test system: UACC-62; assay: Antiproliferative activity against human UACC-62 cells assessed as cell growth inhibition at 10 uM incubated for 48 hrs by sulforhodamine B assay relative to control; in short: as §1
[14] = test system: UACC-257; assay: Antiproliferative activity against human UACC-257 cells assessed as cell growth inhibition at 10 uM incubated for 48 hrs by sulforhodamine B assay relative to control; in short: as §1
[15] = test system: SK-MEL-5; assay: Antiproliferative activity against human SK-MEL-5 cells assessed as cell growth inhibition at 10 uM incubated for 48 hrs by sulforhodamine B assay relative to control; in short: as §1
[16] = test system: SK-MEL-28; assay: Antiproliferative activity against human SK-MEL-28 cells assessed as cell growth inhibition at 10 uM incubated for 48 hrs by sulforhodamine B assay relative to control; in short: as §1
[17] = test system: U-251; assay: Antiproliferative activity against human U-251 cells assessed as cell growth inhibition at 10 uM incubated for 48 hrs by sulforhodamine B assay relative to control; in short: as §1
[18] = test system: SNB-19; assay: Antiproliferative activity against human SNB-19 cells assessed as cell growth inhibition at 10 uM incubated for 48 hrs by sulforhodamine B assay relative to control; in short: as §1
[19] = test system: SF-295; assay: Antiproliferative activity against human SF-295 cells assessed as cell growth inhibition at 10 uM incubated for 48 hrs by sulforhodamine B assay relative to control; in short: as §1
[20] = test system: SF-268; assay: Antiproliferative activity against human SF-268 cells assessed as cell growth inhibition at 10 uM incubated for 48 hrs by sulforhodamine B assay relative to control; in short: as §1
[21] = test system: COLO 205; assay: Antiproliferative activity against human COLO 205 cells assessed as cell growth inhibition at 10 uM incubated for 48 hrs by sulforhodamine B assay relative to control; in short: as §2
[22] = test system: EKVX; assay: Antiproliferative activity against human EKVX cells assessed as cell growth inhibition at 10 uM incubated for 48 hrs by sulforhodamine B assay relative to control; in short: as §3
[23] = test system: SR; assay: Antiproliferative activity against human SR cells assessed as cell growth inhibition at 10 uM incubated for 48 hrs by sulforhodamine B assay relative to control; in short: as §1
[24] = test system: MOLT-4; assay: Antiproliferative activity against human MOLT-4 cells assessed as cell growth inhibition at 10 uM incubated for 48 hrs by sulforhodamine B assay relative to control; in short: as §1
[25] = test system: K562; assay: Antiproliferative activity against human K562 cells assessed as cell growth inhibition at 10 uM incubated for 48 hrs by sulforhodamine B assay relative to control; in short: as §1
[26] = test system: HL-60; assay: Antiproliferative activity against human HL-60 cells assessed as cell growth inhibition at 10 uM incubated for 48 hrs by sulforhodamine B assay relative to control; in short: as §3
[27] = test system: CAKI-1; assay: Antiproliferative activity against human CAKI-1 cells assessed as cell growth inhibition at 10 uM incubated for 48 hrs by sulforhodamine B assay relative to control; in short: as §2
[28] = test system: HCC 2998; assay: Antiproliferative activity against human HCC 2998 cells assessed as cell growth inhibition at 10 uM incubated for 48 hrs by sulforhodamine B assay relative to control; in short: as §3
[29] = test system: HOP-62; assay: Antiproliferative activity against human HOP-62 cells assessed as cell growth inhibition at 10 uM incubated for 48 hrs by sulforhodamine B assay relative to control; in short: as §3
[30] = test system: Malme-3M; assay: Antiproliferative activity against human Malme-3M cells assessed as cell growth inhibition at 10 uM incubated for 48 hrs by sulforhodamine B assay relative to control; in short: as §1

Row | SMILES | inhibition at 10 µM [1] [%] | inhibition at 10 µM [2] [%] | inhibition at 10 µM [3] [%] | inhibition at 10 µM [4] [%] | inhibition at 10 µM [5] [%] | inhibition at 10 µM [6] [%] | inhibition at 10 µM [8] [%] | inhibition at 10 µM [11] [%] | inhibition at 10 µM [12] [%] | inhibition at 10 µM [13] [%] | inhibition at 10 µM [15] [%] | inhibition at 10 µM [17] [%] | inhibition at 10 µM [18] [%] | inhibition at 10 µM [19] [%] | inhibition at 10 µM [20] [%] | inhibition at 10 µM [21] [%] | inhibition at 10 µM [22] [%] | inhibition at 10 µM [23] [%] | inhibition at 10 µM [24] [%] | inhibition at 10 µM [26] [%] | other results
1 | c1ccc(-c2cn3ccnc3c(-c3ccc4ncn(C5CCCCC5)c4c3)n2)cc1 | 54.4 | -11.1 | 57.1 | 23.8 | 41.5 | 29.3 | 35.9 | 41.8 | 11.9 | 65.7 | 36.5 | 37.3 | 22.9 | 39.8 | 21.7 | 20.7 | 24.2 | 59.8 | 67.7 | 67.1 | inhibition at 10 µM [7]: 2.26%; inhibition at 10 µM [9]: 7.52%; inhibition at 10 µM [10]: 34.5%; inhibition at 10 µM [14]: 5.22%; inhibition at 10 µM [16]: 18%; inhibition at 10 µM [25]: 70.6%
2 | CCc1ccc(-c2cn3ccnc3c(-c3ccc4ncn(Cc5ccccc5)c4c3)n2)cc1 | 17.2 | 94.8 | 15.9 | 21.8 | 43.2 | 19.1 | 44.7 | 31.2 | 25 | 24.9 | 47.9 | 46.1 | 20.9 | 51.2 | 30.5 | 34.2 | 39.7 | 49.9 | 54.2 | 39.6 | inhibition at 10 µM [7]: 15.5%; inhibition at 10 µM [27]: 47.9%; inhibition at 10 µM [9]: 0.55%; inhibition at 10 µM [10]: 35.1%; inhibition at 10 µM [16]: 19.1%; inhibition at 10 µM [28]: 25.2%; inhibition at 10 µM [29]: 17.9%
3 | c1cn2cc(-c3ccc4c(c3)ncn4C3CCCCC3)nc(-c3ccc4ncn(C5CCCCC5)c4c3)c2n1 | 14.9 | 44.7 | 27.7 | 23.6 | 28.9 | 8.72 | 5.48 | 3.05 | 8.51 | 29.3 | 36.8 | 38.7 | 10.6 | 50.6 | 18.4 | 6.71 | 60.2 | 50 | 56.9 | 30 | inhibition at 10 µM [27]: 15.9%; inhibition at 10 µM [14]: 14.9%; inhibition at 10 µM [30]: 5.14%; inhibition at 10 µM [28]: 15.5%; inhibition at 10 µM [29]: 16.8%; inhibition at 10 µM [25]: 38.5%
4 | c1ccc(Cn2cnc3ccc(-c4nc(-c5ccc6c(c5)ncn6C5CCCCC5)cn5ccnc45)cc32)cc1 | -35.7 | -2.12 | -44.7 | 99.6 | -70.1 | -28.2 | 80.1 | -35.7 | 94.2 | -31.2 | -84 | -22.8 | 80.4 | -81.3 | -0.11 | -29.9 | -12.2 | 94.5 | 95.6 | -20.8 | inhibition at 10 µM [7]: 94.8%; inhibition at 10 µM [27]: 56.7%; inhibition at 10 µM [9]: -22.2%; inhibition at 10 µM [10]: 83.2%; inhibition at 10 µM [14]: -32.7%; inhibition at 10 µM [16]: 99.6%; inhibition at 10 µM [30]: -15.4%; inhibition at 10 µM [28]: -88%; inhibition at 10 µM [29]: -9.39%
